From BindingDB's records for doi:10.1021/jm990600c (University of California, 2000) come the findings set out here.

Assay [1] addresses T1, Gag-Pol polyprotein [489-587] (Human immunodeficiency virus 1, UniProt P04585).
T1 construct: 489-587
Description: Inhibition of strand -transfer (ST) activity in the presence of Mn2+. The method in brief:
(§1)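 Purified recombinant HIV-1 integrase with DNAs mimicking one viral cDNA end and a target DNA, Mn2+ as the divalent cofactor; compounds titrated in. Terminal cleavage (3'-processing) and strand-transfer products resolved and read by gel assay.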

In assay [2] the target is T1, Gag-Pol polyprotein [489-587]. The assay can be described thus: Inhibition of 3'-processing (TC) in the presence of Mn2+ in vitro. The procedure, abridged: as §1
The target is the same in assay [3]. The assay can be described thus: Tested in vitro against strand -transfer (ST) activity in the presence of Mg2+ as the cationic cofactor. The procedure, abridged:
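Strand transfer by purified recombinant HIV-1 integrase with Mg2+ as cofactor, monitored in a microtiter plate format with viral-end and target DNAs; product detected through a digoxygenin label in the DNA; compounds titrated.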

pIC50: −log10 of the molar value. Where a name gives a salt, the structure may show the parent alone.

As to `CC1(C)CC2(CC(C)(C)c3c(Br)c(O)c(O)c(Br)c32)c2c(Br)c(O)c(O)c(Br)c21` [4,4',7,7'-tetrabromo-3,3,3',3'-tetramethyl-1,1'-spirobi[2,3-dihydro-1H-indene]-5,5',6,6'-tetraol], the pIC50 in assay [1] was 5.75; in assay [2], 5.50; in assay [3], 4.82.
In the case of `CC1(C)CC2(CC(C)(C)c3cc(N)c(O)cc32)c2cc(O)c(N)cc21` [3,3,3',3'-tetramethyl-1,1'-spirobi(indan)-5,5'-diamino-6,6'-diol Dihydrochloric salt], the pIC50 in assay [3] is 4.48.
Consider `CC1(C)CC2(CC(C)(C)c3ccc(O)c(NC(N)=O)c32)c2cc(O)c(NC(N)=O)cc21` (centres undefined) [3,3,3',3'-tetramethyl-1,1'-spirobi(indan)-6,6'-dihydroxy-5,7'-bisurea], for which the results for the pIC50 in assay [1] and in assay [2] were 3.46 and 3.38, respectively.
For the compound `CC1(C)CC2(CC(C)(C)c3cc([N+](=O)[O-])c(O)c([N+](=O)[O-])c32)c2cc(O)c([N+](=O)[O-])cc21` (centres undefined) [3,3,3',3'-tetramethyl-5,5',7'-trinitro-1,1'-spirobi[2,3-dihydro-1H-indene]-6,6'-diol], the pIC50 is 4.60 in assay [1], 4.36 in assay [2] and 4.33 in assay [3].
For `CC1(C)CC2(CC(C)(C)c3cc(Br)c(O)cc32)c2cc(O)c(Br)cc21` [5,5'-dibromo-3,3,3',3'-tetramethyl-1,1'-spirobi[2,3-dihydro-1H-indene]-6,6'-diol], the pIC50 is 5.00 in assay [1] and 4.96 in assay [2].
Regarding `CC1(C)CC2(CC(C)(C)c3c(Br)c(OS(=O)(=O)O)c(OS(=O)(=O)O)c(Br)c32)c2c(Br)c(OS(=O)(=O)O)c(OS(=O)(=O)O)c(Br)c21` [3,3,3',3'-tetramethyl-1,1'-spirobi(indan)-4,4',7,7'-tetrabromo-5,5',6,6'-tetrol tetrasulfate], the pIC50 was 6.46 in assay [1], 5.85 in assay [2] and 5.40 in assay [3].
For the compound `CC1(C)CC2(CC(C)(C)c3ccc(O)c([N+](=O)[O-])c32)c2cc(O)c([N+](=O)[O-])cc21` (centres undefined) [3,3,3',3'-tetramethyl-5,7'-dinitro-1,1'-spirobi[2,3-dihydro-1H-indene]-6,6'-diol], the pIC50 in assay [1] was 4.28; in assay [2] it was 4.33; in assay [3], 4.00.
Consider `CC1(C)CC2(CC(C)(C)c3ccc(O)cc32)c2cc(O)ccc21` [3,3,3',3'-tetramethyl-1,1'-spirobi[2,3-dihydro-1H-indene]-6,6'-diol], for which the pIC50 in assay [1] is 3.64; in assay [2], 3.56.
`CC1(C)CC2(CC(C)(C)c3cc(I)c(O)cc32)c2cc(O)c(I)cc21` [5,5'-diiodo-3,3,3',3'-tetramethyl-1,1'-spirobi[2,3-dihydro-1H-indene]-6,6'-diol]: the pIC50 was 5.51 in assay [1] and 5.20 in assay [2].
The like results for `CC1(C)CC2(CC(C)(C)c3cc(OS(=O)(=O)O)c(OS(=O)(=O)O)cc32)c2cc(OS(=O)(=O)O)c(OS(=O)(=O)O)cc21` [3,3,3',3'-tetramethyl-1,1'-spirobi(indan)-5,5',6,6'-tetrol tetrasulfate] were, in that order, 5.70 and 5.55.
On the same counts, the results for `CC1(C)CC2(CC(C)(C)c3cc(O)c(O)cc32)c2cc(O)c(O)cc21` [HIV-1 Integrase Inhibitor] are 5.30 and 4.77.
Consider `CC1(C)CC2(CC(C)(C)c3cc(C=O)c(O)cc32)c2cc(O)c(C=O)cc21` [6,6'-dihydroxy-3,3,3',3'-tetramethyl-1,1'-spirobi[2,3-dihydro-1H-indene]-5,5'-dicarbaldehyde], for which the values for the pIC50 in assay [1], in assay [2] and in assay [3] were 5.22, 4.46 and 4.80, respectively.
As to `CC1(C)CC2(CC(C)(C)c3cc(S(=O)(=O)O)c(O)cc32)c2cc(O)c(S(=O)(=O)O)cc21` [6,6'-dihydroxy-3,3,3',3'-tetramethyl-1,1'-spirobi[2,3-dihydro-1H-indene]-5,5'-disulfonic acid], the pIC50 in assay [3] is 4.16.
